The values that follow come from ChEMBL document CHEMBL1133470, “Synthesis and antiviral activity of oxaselenolane nucleosides” (J Med Chem, 2000).

Where only a bound is given, the exact number is not on record here.

For assay [1], the system named is Human immunodeficiency virus 1. Kind of assay: Antiviral activity against Immunodeficiency virus type-1 (HIV-1) in peripheral blood mononuclear cells. The assay is classed as functional, organism-based. The procedure, abridged:
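HIV-1 infection of human peripheral blood mononuclear (PBM) cells; EC50 reported in µM.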

Assay [2] concerns Vero. Briefly: (§1) In vitro cytotoxicity against Vero cells. Format: functional, cell-based, Chlorocebus sabaeus.
The test system of a further assay is Hepatitis B virus. Briefly: Antiviral activity against Hepatitis B virus (HBV) in 2.2.15 cells. Format: functional, organism-based. Conditions: HepG2 2.2.15.
Assay [3] has as its system CCRF-CEM. Kind of assay: In vitro cytotoxicity against CEM cells. Format: functional, cell-based, Homo sapiens.
Assay [4] in a line: In vitro cytotoxicity against PBM cells. Format: functional, cell-based, Homo sapiens.
The subject of assay [5] is Vero. The assay is described as §1. The assay is classed as functional, cell-based. Conditions: Chlorocebus sabaeus.
The test system of assay [6] is CCRF-CEM. Kind of assay: In vitro cytotoxicity againstCEM cells. Format: functional, cell-based. Conditions: Homo sapiens.
Assay [7] is described as follows: Fold increase expressed as ratio of EC90 from M184V virus to that from xxBRU virus. The assay is classed as functional.
The nature of assay [8]: Fold increase expressed as ratio of EC50 from M184V virus to that from xxBRU virus. Format: functional.
For assay [9], the system named is Human immunodeficiency virus 1. Kind of assay: (§2) Anti HIV activity against cloned FTC-sensitive mutant xxBRU HIV-1. Format: functional.
Assay [10] concerns Human immunodeficiency virus 1. Briefly: (§3) Anti HIV activity against cloned FTC/3TC-resistant mutant M184V HIV-1. The assay is classed as functional.
Assay [11] relates to Human immunodeficiency virus 1. The description is as §2. Format: functional, organism-based.
In assay [12] the test system is Human immunodeficiency virus 1. The assay is described as §3. The assay is classed as functional, organism-based.

One may read the EC50 as the concentration needed to bring the measured effect to its halfway point. Usually IC50 stands for the point on the concentration scale where inhibition reaches its midpoint. A higher IC50 goes with weaker potency. As to `Cc1cn([C@H]2C[Se][C@@H](CO)O2)c(=O)[nH]c1=O`, the EC50 (in assay [1] (Human immunodeficiency virus 1); in the assay on Hepatitis B virus) was above 10 µM each time. Further, the IC50 with Vero [2] (Chlorocebus sabaeus, Vero) is above 100 µM; in the assay on CCRF-CEM [3] (Homo sapiens, CCRF-CEM) it was above 100 µM; in assay [4] (Homo sapiens, PBMC), above 100 µM.

In assay [1] (Human immunodeficiency virus 1), `Nc1ccn([C@@H]2C[Se][C@@H](CO)O2)c(=O)n1` displayed an EC50 above 100 µM. For the same compound, the IC50 in the assay with Vero [2] (Chlorocebus sabaeus, Vero) is above 100 µM; in the assay with CCRF-CEM [3] (Homo sapiens, CCRF-CEM), above 100 µM; in assay [4] (Homo sapiens, PBMC) it was above 100 µM.

On to `OC[C@H]1O[C@@H](n2cnc3c(O)ncnc32)C[Se]1`, for which the EC50 in [1] (Human immunodeficiency virus 1) is above 100 µM; in the assay on Hepatitis B virus, above 10 µM. In addition, the IC50 in the assay on Vero [2] (Chlorocebus sabaeus, Vero) was above 100 µM; in the assay with CCRF-CEM [3] (Homo sapiens, CCRF-CEM), above 100 µM; in assay [4] (Homo sapiens, PBMC) it was above 100 µM.

For the compound `Cc1cn([C@@H]2C[Se][C@@H](CO)O2)c(=O)[nH]c1=O`, the EC50 in assay [1] (Human immunodeficiency virus 1) was above 100 µM; in the assay with Hepatitis B virus, above 10 µM. Further, the IC50 in the assay with Vero [2] (Chlorocebus sabaeus, Vero) was above 100 µM; in the assay on CCRF-CEM [3] (Homo sapiens, CCRF-CEM), above 100 µM; in assay [4] (Homo sapiens, PBMC), above 100 µM.

On to `O=c1ccn([C@H]2C[Se][C@@H](CO)O2)c(=O)[nH]1`, for which the figures for the EC50 (in assay [1] (Human immunodeficiency virus 1); with Hepatitis B virus) were above 100 µM and above 10 µM, respectively. Also, the half-inhibitory concentration (IC50) in the assay on Vero [5] is above 100 µM; in [4] (Homo sapiens, PBMC) it was above 100 µM; with CCRF-CEM [6], above 100 µM.

For the compound `Nc1ncnc2c1ncn2[C@@H]1C[Se][C@@H](CO)O1`, the EC50 in assay [1] (Human immunodeficiency virus 1) is above 100 µM; in the assay on Hepatitis B virus, above 10 µM. The IC50 in the assay with Vero [2] (Chlorocebus sabaeus, Vero) is above 100 µM; in the assay on CCRF-CEM [3] (Homo sapiens, CCRF-CEM), above 100 µM; in assay [4] (Homo sapiens, PBMC), above 100 µM.

In the case of `Nc1ncnc2c1ncn2[C@H]1C[Se][C@@H](CO)O1`, the concentration for a half-maximal effect (EC50) in assay [1] (Human immunodeficiency virus 1) was above 50 µM; in the assay with Hepatitis B virus, above 10 µM. The IC50 in the assay with Vero [2] (Chlorocebus sabaeus, Vero) was above 100 µM; with CCRF-CEM [3] (Homo sapiens, CCRF-CEM) it was above 100 µM; in assay [4] (Homo sapiens, PBMC), above 100 µM.

As for `Nc1nc(O)c2ncn([C@@H]3C[Se][C@@H](CO)O3)c2n1`, the EC50 in [1] (Human immunodeficiency virus 1) was above 100 µM; with Hepatitis B virus, above 10 µM. Besides, the IC50 was above 100 µM in the assay with Vero [2] (Chlorocebus sabaeus, Vero); above 100 µM with CCRF-CEM [3] (Homo sapiens, CCRF-CEM); above 100 µM in assay [4] (Homo sapiens, PBMC).

Turning to `OC[C@H]1O[C@H](n2cnc3c(O)ncnc32)C[Se]1`, the EC50 in assay [1] (Human immunodeficiency virus 1) is above 100 µM; with Hepatitis B virus, above 10 µM. Also, the half-inhibitory concentration (IC50) was above 100 µM in the assay on Vero [2] (Chlorocebus sabaeus, Vero); above 100 µM in the assay on CCRF-CEM [3] (Homo sapiens, CCRF-CEM); above 100 µM in assay [4] (Homo sapiens, PBMC).

`O=c1ccn([C@@H]2C[Se][C@@H](CO)O2)c(=O)[nH]1`: the EC50 in assay [1] (Human immunodeficiency virus 1) was 101 µM; in the assay on Hepatitis B virus, above 10 µM. In addition, the IC50 is above 100 µM with Vero [2] (Chlorocebus sabaeus, Vero); above 100 µM in the assay on CCRF-CEM [3] (Homo sapiens, CCRF-CEM); above 100 µM in [4] (Homo sapiens, PBMC).

`Nc1nc(O)c2ncn([C@H]3C[Se][C@@H](CO)O3)c2n1`: the EC50 in assay [1] (Human immunodeficiency virus 1) was 28.9 µM; with Hepatitis B virus, above 10 µM. Moreover, the IC50 with Vero [2] (Chlorocebus sabaeus, Vero) was above 100 µM; with CCRF-CEM [3] (Homo sapiens, CCRF-CEM), above 100 µM; in assay [4] (Homo sapiens, PBMC), above 100 µM.

In the case of `Nc1nc(=O)n([C@H]2C[Se][C@@H](CO)O2)cc1F` (racemic), the EC50 was determined as 0.73 µM in assay [1] and 1.2 µM with Hepatitis B virus. Moreover, the IC50 with Vero [2] (Chlorocebus sabaeus, Vero) is above 100 µM; with CCRF-CEM [3] (Homo sapiens, CCRF-CEM) it was above 100 µM; in assay [4] (Homo sapiens, PBMC) it was above 100 µM.

In general, EC90 refers to the concentration needed for an effect of 90%. Low readings indicate an effect from little substance, high ones a need for much substance. Consider `Nc1ccn([C@H]2C[Se][C@@H](CO)O2)c(=O)n1` (stereo in doubt; 9c), for which the EC50 is 2.7 µM in assay [1], 1.2 µM with Hepatitis B virus, 1.84 µM in assay [11] and 108 µM in assay [12]. Moreover, the FI in [7] worked out at 49; in [8], 59. In addition, the half-inhibitory concentration (IC50) with Vero [2] (Chlorocebus sabaeus, Vero) is above 100 µM; with CCRF-CEM [3] (Homo sapiens, CCRF-CEM), above 100 µM; in assay [4] (Homo sapiens, PBMC), above 100 µM. Moreover, the results for the 90% effect concentration (EC90) in assay [9] and in assay [10] were 6.9 µM and 337 µM, respectively.

With `Nc1nc(=O)n([C@@H]2C[Se][C@@H](CO)O2)cc1F` (stereo in doubt; 10d), the EC50 is 57.1 µM in [1] and above 10 µM in the assay with Hepatitis B virus.

`Nc1nc(=O)n([C@@H]2C[Se][C@@H](CO)O2)cc1F` (stereo in doubt; (+)) came in with an EC50 in assay [1] of 95.3 µM.

In assay [1], `Nc1nc(=O)n([C@H]2C[Se][C@@H](CO)O2)cc1F` (stereo in doubt; (+)) registered an EC50 of 41.9 µM. Compared with the last compound, the EC50 is about 2.3-fold lower.

Regarding `Nc1ccn([C@H]2C[Se][C@@H](CO)O2)c(=O)n1` (stereo in doubt; (+)), the EC50 in assay [1] stood at 3.4 µM; in assay [11] it was 8.62 µM; in assay [12] it was 50 µM. Besides, the FI is listed as above 1 in [7] and above 6 in [8]. In addition, the IC50 (in the assay on Vero [2] (vero); with CCRF-CEM [3] (ccrf-cem); in assay [4] (pbm)) was 100 µM each time. The results for the 90% effect concentration (EC90) in assay [9] and in assay [10] were 35.1 µM and 50 µM, respectively.

For the compound `Nc1nc(=O)n([C@@H]2C[Se][C@@H](CO)O2)cc1F` (stereo in doubt; (-)), in assay [1], a half-maximal effect (EC50) was put at 6.4 µM. For the same compound, the IC50 was above 100 µM in the assay with Vero [2] (Chlorocebus sabaeus, Vero); above 100 µM in the assay with CCRF-CEM [3] (Homo sapiens, CCRF-CEM); above 100 µM in [4] (Homo sapiens, PBMC).

`Nc1nc(=O)n([C@H]2C[Se][C@@H](CO)O2)cc1F` (stereo in doubt; (-)) yielded an EC50 in [1] of 0.2 µM. This counts as sub-micromolar.

Consider `Nc1ccn([C@H]2C[Se][C@@H](CO)O2)c(=O)n1` (stereo in doubt; (-)), for which the figures for the EC50 in [1], in assay [11] and in assay [12] were 0.9 µM, 0.11 µM and above 50 µM, respectively. Also, the figures for the FI in [7] and in assay [8] were above 53 and above 455, respectively. Further, the figures for the EC90 in assay [9] and in assay [10] were 0.95 µM and above 50 µM, respectively.

On to `Nc1ccn([C@@H]2CS[C@H](CO)O2)c(=O)n1` [LAMIVUDINE], for which the half-maximal effective concentration (EC50) in assay [1] (Human immunodeficiency virus 1) stood at 0.07 µM; in the assay with Hepatitis B virus, 0.008 µM. Further, the IC50 in the assay with Vero [2] (Chlorocebus sabaeus, Vero) was above 100 µM; with CCRF-CEM [3] (Homo sapiens, CCRF-CEM) it was above 100 µM; in assay [4] (Homo sapiens, PBMC) it was above 100 µM.
